By Cmax is commonly meant the peak of the concentration-time curve. Usually AUC(0-t) stands for exposure summed from dosing to a finite time, without extrapolation to infinity. By clearance is commonly meant a measure of how efficiently the substance is removed, as volume per time. The low end stands for inefficient removal, the high end for efficient removal. A word on the half-life: it is the time in which the quantity being followed falls by half.

The text below walks through data of ChEMBL document CHEMBL4024802, “3-((R)-4-(((R)-6-(2-Bromo-4-fluorophenyl)-5-(ethoxycarbonyl)-2-(thiazol-2-yl)-3,6-dihydropyrimidin-4-yl)methyl)morpholin-2-yl)propanoic Acid (HEC72702), a Novel Hepatitis B Virus Capsid Inhibitor Based on Clinical Candidate GLS4” (J Med Chem, 2018).

The structures appear in SMILES notation.

The nature of data set [1]: Cmax in Beagle dog at 5 mg/kg, po administered as single dose by LC-MS/MS analysis. As to conditions: in vivo. The arrangement: dose 5 mg/kg, route oral. The format is ADME, organism-based, Canis lupus familiaris. The gist of the method: (§1)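 Beagle dogs, 7−9 months, 8−12 kg, non-naive, fasted overnight; 3 dogs per iv or po group; dosed in 5% DMSO/5% solutol/90% saline. Serial blood into sodium heparin, plasma separated at 4 °C, stored −80 °C; LC-MS/MS quantitation; noncompartmental analysis, BLQs omitted.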

The nature of data set [2]: AUC (0 to 24 hrs) in Beagle dog at 2 mg/kg, iv administered as single dose by LC-MS/MS analysis. The arrangement: dose 2 mg/kg, time < 24 hr, route intravenous. As to conditions: in vivo. The format is ADME, organism-based, Canis lupus familiaris. In a few lines:
as §1

Data set [3] is described as follows: AUC (0 to 24 hrs) in Beagle dog at 5 mg/kg, po administered as single dose by LC-MS/MS analysis. As to conditions: in vivo. The arrangement: time < 24 hr, dose 5 mg/kg, route oral. The format is ADME, organism-based, Canis lupus familiaris. In a few lines:
as §1

The nature of data set [4]: AUC (0 to 24 hrs) in Sprague-Dawley rat at 5 mg/kg, po administered as single dose by LC-MS/MS analysis. Format: ADME, organism-based. The arrangement: time < 24 hr, dose 5 mg/kg, route oral. Conditions: in vivo. In a few lines:
(§2)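 Male Sprague−Dawley rats (6−7 weeks, 190−240 g), fasted overnight with food returned 4 h post-dose; 3 rats iv, 3 po; vehicle 5% DMSO, 5% solutol, 90% saline. Heparinized plasma frozen at −80 °C, analysed by LC-MS/MS; noncompartmental PK parameters, BLQ values excluded.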

The nature of data set [5]: AUC (0 to 24 hrs) in Sprague-Dawley rat at 2 mg/kg, iv administered as single dose by LC-MS/MS analysis. Format: ADME, organism-based. The arrangement: dose 2 mg/kg, time < 24 hr, route intravenous. As to conditions: in vivo. In a few lines: as §2
Data set [6] in a line: Plasma concentration in Beagle dog at 5 mg/kg, po administered as single dose after 24 hrs by LC-MS/MS analysis. Format: ADME, organism-based, Canis lupus familiaris. In a few lines: as §1
Data set [7] in a line: Intrinsic clearance in mouse liver microsomes at 1 uM preincubated for 10 mins followed by NADPH addition measured up to 60 mins by LC-MS/MS analysis. The format is ADME, microsome. As to conditions: read-out: CLH. Background: Liver microsomes are a subcellular fraction often used to study metabolism.
Data set [8] is described as follows: Cmax in Beagle dog at 2 mg/kg, iv administered as single dose by LC-MS/MS analysis. The format is ADME, organism-based, Canis lupus familiaris. The arrangement: dose 2 mg/kg, route intravenous. As to conditions: in vivo. In a few lines: as §1
Data set [9] can be described thus: Oral bioavailability in Sprague-Dawley rat at 5 mg/kg administered as single dose by LC-MS/MS analysis. The format is ADME, organism-based. As to conditions: in vivo. In a few lines:
as §2

Data set [10] can be described thus: Volume of distribution at steady state in Sprague-Dawley rat at 2 mg/kg, iv administered as single dose by LC-MS/MS analysis. Format: ADME, organism-based. As to conditions: in vivo, read-out: Vdss. In a few lines: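 Male Sprague−Dawley rats (6−7 weeks, 190−240 g) were fasted overnight, with food returned 4 h post-dose and n = 3 in the iv group. A single dose was given in 5% DMSO, 5% solutol and 90% saline. Heparinized plasma was separated at 4 °C and frozen at −80 °C. Concentrations were measured by LC-MS/MS, with parameters from noncompartmental analysis and BLQs excluded.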

A short description of data set [11]: Clearance in Beagle dog at 2 mg/kg, iv administered as single dose by LC-MS/MS analysis. Format: ADME, organism-based, Canis lupus familiaris. As to conditions: in vivo. The gist of the method:
as §1

Data set [12] in a line: Plasma concentration in Beagle dog at 2 mg/kg, iv administered as single dose after 24 hrs by LC-MS/MS analysis. The format is ADME, organism-based, Canis lupus familiaris. In a few lines:
as §1

Data set [13] can be described thus: Clearance in Sprague-Dawley rat at 2 mg/kg, iv administered as single dose by LC-MS/MS analysis. The format is ADME, organism-based. As to conditions: in vivo. The gist of the method:
as §2

Data set [14] in a line: Volume of distribution at steady state in Beagle dog at 2 mg/kg, iv administered as single dose by LC-MS/MS analysis. Format: ADME, organism-based, Canis lupus familiaris. As to conditions: in vivo, read-out: Vdss. The gist of the method:
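Non-naive beagle dogs (7−9 months, 8−12 kg) were fasted overnight, with 3 animals in the iv group. Compound was given as a single dose in 5% DMSO, 5% solutol and 90% saline. Plasma was taken from heparinized blood at each time point and stored at −80 °C. Levels were measured by LC-MS/MS, with noncompartmental analysis and BLQ values omitted.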

Data set [15] can be described thus: Intrinsic clearance in human liver microsomes at 1 uM preincubated for 10 mins followed by NADPH addition measured up to 60 mins by LC-MS/MS analysis. The format is ADME, microsome. Conditions: read-out: CLH.
Data set [16] can be described thus: (§3) Intrinsic clearance in dog liver microsomes at 1 uM preincubated for 10 mins followed by NADPH addition measured up to 60 mins by LC-MS/MS analysis. Format: ADME, Canis lupus familiaris, microsome. Conditions: liver microsomes, read-out: CLH.
Data set [17] is described as follows: Half life in Beagle dog at 2 mg/kg, iv administered as single dose by LC-MS/MS analysis. The format is ADME, organism-based, Canis lupus familiaris. As to conditions: in vivo.
The nature of data set [18]: Drug uptake in Balb/c mouse liver at 12.5 mg/kg, po bid after 24 hrs by LC-MS/MS analysis. The format is ADME, organism-based. As to conditions: read-out: Drug uptake.
A short description of data set [19]: Oral bioavailability in Beagle dog at 5 mg/kg administered as single dose by LC-MS/MS analysis. Format: ADME, organism-based, Canis lupus familiaris. Conditions: in vivo.
A short description of data set [20]: Plasma concentration in Balb/c mouse at 12.5 mg/kg, po bid after 24 hrs by LC-MS/MS analysis. The format is ADME, organism-based.
The subject of a further data set is Liver. The data set is described as §3. As to conditions: microsomes, 1 h, 1 µM. Format: ADME, Canis lupus familiaris, microsome.

Consider `CCOC(=O)C1=C(CN2CCOCC2)NC(c2nccs2)=NC1c1ccc(F)cc1Br` (centres undefined), for which the Cmax in data set [1] came out at 391 ng/mL; in data set [8], 1420 ng/mL. The AUC(0-t) at 24 h in data set [2] is 1470 ng·h/mL; in data set [3], 1010 ng·h/mL; in [4], 90 ng·h/mL; in data set [5] it was 405 ng·h/mL. Moreover, the figures for the concentration at 24 h in data set [6] and in [12] were 9 ng/mL and 15 ng/mL, respectively. Moreover, the figures for the CLint scaled at 1 µM in [7] and in [15] were 485 mL/min/kg and 20 mL/min/kg, respectively. Besides, the bioavailability in [9] came to 8.9%. Besides, the Vd in [10] was determined as 4.85 L/kg; in data set [14], 15.8 L/kg. For the same compound, the clearance is 16.6 mL/min/kg in data set [11] and 82.2 mL/min/kg in [13].
`CCOC(=O)C1=C(CN2CCOC[C@H]2C(=O)O)NC(c2nccs2)=N[C@H]1c1ccc(F)cc1Br`: the AUC(0-t) at 24 h in [4] turned out to be 548 ng·h/mL; in data set [5], 948 ng·h/mL. Further, the CLint scaled at 1 µM was determined as 377 mL/min/kg in data set [7], 29 mL/min/kg in data set [16] and 7 mL/min/kg in data set [15]. In addition, the bioavailability in data set [9] stood at 23.1%. Moreover, the Vd in data set [10] was found to be 0.4 L/kg. For the same compound, in data set [13], the clearance is 34.9 mL/min/kg.
For the compound `CCOC(=O)C1=C(CN2CCOC[C@@H]2CCC(=O)O)NC(c2nccs2)=N[C@H]1c1ccc(F)cc1Br`, the AUC(0-t) at 24 h in data set [4] was found to be 572 ng·h/mL; in data set [5], 423 ng·h/mL. The figures for the CLint scaled at 1 µM in data set [7], in data set [16] and in data set [15] were 316 mL/min/kg, 46 mL/min/kg and 23 mL/min/kg, respectively. Also, the bioavailability in data set [9] came out at 54%. Also, the Vd in [10] was determined as 1.53 L/kg. For the same compound, in data set [13], the clearance turned out to be 78.7 mL/min/kg.
With `CCOC(=O)C1=C(CN2CCO[C@H](CCC(=O)O)C2)NC(c2nccs2)=N[C@H]1c1ccc(F)cc1Br`, the AUC(0-t) at 24 h came out at 16500 ng·h/mL in data set [2], 47900 ng·h/mL in [3], 4900 ng·h/mL in data set [4] and 4110 ng·h/mL in [5]. Also, the concentration at 24 h is 232 ng/mL in data set [6], 47 ng/mL in data set [12], 361 ng/g in data set [18] and 849 ng/mL in data set [20]. Besides, the CLint scaled at 1 µM was 385 mL/min/kg in data set [7], 14 mL/min/kg in data set [16] and 18 mL/min/kg in data set [15]. The same compound gave a Cmax in [8] of 2050 ng/mL. In addition, the results for the bioavailability in data set [9] and in data set [19] were 47.7% and 114%, respectively. Moreover, the Vd in data set [10] came out at 0.41 L/kg; in [14], 0.76 L/kg. The clearance in data set [11] came to 1.93 mL/min/kg; in data set [13] it was 8.11 mL/min/kg. The compound also gave a half-life in data set [17] of 5.71 h.
Regarding `CCOC(=O)C1=C(CN2CCO[C@H](C)[C@H]2C(=O)O)NC(c2nccs2)=N[C@H]1c1ccc(F)cc1Br`, the AUC(0-t) at 24 h in data set [4] came out at 1750 ng·h/mL; in [5], 1610 ng·h/mL. Besides, the CLint scaled at 1 µM is 89 mL/min/kg in [7] and 5 mL/min/kg in data set [15]. Moreover, in data set [9], the bioavailability is 44.5%. For the same compound, the Vd in data set [10] was found to be 0.37 L/kg. The clearance in [13] was 20.6 mL/min/kg. In addition, the CLH result in the data set on Liver was “Stable”.
Take `CCOC(=O)C1=C(CN2CC(F)(F)C[C@@H]2CCC(=O)O)NC(c2nccs2)=N[C@H]1c1ccc(F)cc1Br`: the AUC(0-t) at 24 h in [4] was determined as 999 ng·h/mL; in data set [5] it was 965 ng·h/mL. The CLint scaled at 1 µM amounted to 362 mL/min/kg in data set [7], 55 mL/min/kg in data set [16] and 21 mL/min/kg in [15]. For the same compound, in [9], the bioavailability turned out to be 41.3%. In data set [10], the Vd was 0.77 L/kg. In addition, the clearance in data set [13] amounted to 34.4 mL/min/kg.
As for `CCOC(=O)C1=C(CN2CCO[C@@H](CCC(=O)O)C2)NC(c2nccs2)=N[C@H]1c1ccc(F)cc1Br`, the AUC(0-t) at 24 h in data set [4] stood at 436 ng·h/mL; in data set [5], 430 ng·h/mL. The CLint scaled at 1 µM in data set [7] amounted to 281 mL/min/kg; in [16], 11 mL/min/kg; in [15] it was 21 mL/min/kg. The bioavailability in data set [9] came out at 41%. For the same compound, the Vd in data set [10] was 1.24 L/kg. Further, in data set [13], the clearance came out at 77.3 mL/min/kg.
